From ChEMBL document CHEMBL3259718, “Identifying structural determinants of potency for analogs of apelin-13: integration of C-terminal truncation with structure-activity” (Bioorg Med Chem, 2014)
Counter-ions that a name gives are not always drawn. Square brackets hold non-standard residues; d marks the D form. Peptide text beside a SMILES is read from it. * marks the point of attachment. hPhe = N[C@@H](CCc1ccccc1)C(=O)O; Nle = CCCC[C@H](N)C(=O)O; Aoc = NCCCCCCCC(=O)O; Tfa = O=C(C(F)(F)F)*

What was measured:
[1] = Retention time of the compound by HPLC analysis; assay type: physicochemical
Procedure, shortened: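 Analytical reverse-phase HPLC on a peptide C18 column with a 5–45% acetonitrile gradient over 30 min. Identity was confirmed by ESI-MS mass.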

[2] = molecular target: T1, Apelin receptor (Homo sapiens, UniProt P35414); assay: Agonist activity at APJ receptor (unknown origin) expressed in CHO cells co-expressing with Calphaq16 assessed as calcium mobilization; assay type: functional, cell-based
T1 sequence (P35414 whole entry): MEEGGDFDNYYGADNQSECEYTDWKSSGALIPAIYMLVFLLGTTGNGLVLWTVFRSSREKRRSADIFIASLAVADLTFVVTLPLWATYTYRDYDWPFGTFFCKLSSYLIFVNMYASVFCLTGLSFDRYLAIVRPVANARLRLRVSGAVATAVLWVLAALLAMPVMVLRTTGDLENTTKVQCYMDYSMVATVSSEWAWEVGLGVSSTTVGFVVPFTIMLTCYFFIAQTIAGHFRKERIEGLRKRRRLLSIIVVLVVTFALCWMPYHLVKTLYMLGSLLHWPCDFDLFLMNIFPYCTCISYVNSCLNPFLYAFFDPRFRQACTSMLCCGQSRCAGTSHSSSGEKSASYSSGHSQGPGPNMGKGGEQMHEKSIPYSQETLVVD

[3] = Half life in rat plasma at pH 7.4 by LC-MS/MS analysis; assay type: ADME, cell-free
Procedure, shortened: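 Peptide incubated in rat plasma adjusted to pH 7.4 at 37 °C, with DMSO kept below 2.5%. Reactions were stopped with acetonitrile at 0, 2, 5, 15, 30 and 60 min and clarified by centrifugation. Parent remaining was quantified by UPLC-MS/MS using MRM.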

[4] = system: Plasma; assay: Drug metabolism in rat plasma assessed as Ac-R-P-Nle-L-A after 15 to 25 mins by ESI-MS analysis; assay type: ADME, cell-free
Procedure, shortened: (§1)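 Peptide incubated in rat serum, with aliquots taken over a time course. Samples were run on reverse-phase capillary C18 nano-LC, with mobile phase B rising linearly from 10% to 60% over 55 min at 450 nl/min. Detection was positive-ion nano-ESI Orbitrap MS in data-dependent mode (1 FTMS plus 3 IT-MS/MS cycles, resolution 7500). Fragments were assigned from [M+H]+ masses using peptide ladder predictions.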

[5] = system: Plasma; assay: Drug metabolism in rat plasma assessed as Ac-R-P-Nle after 15 to 25 mins by ESI-MS analysis; assay type: ADME, cell-free; procedure, shortened: as §1

Compound | Retention_time [1] [min] | EC50 ([2]; read-out: EC50) [nM] | further results
CSCC[C@H](NC(=O)[C@@H]1CCCN1C(=O)CNC(=O)[C@H](CCCCN)NC(=O)[C@H](Cc1cnc[nH]1)NC(=O)[C@H](CO)NC(=O)[C@H](CC(C)C)NC(=O)[C@H](CCCNC(=N)N)NC(=O)[C@@H]1CCCN1C(=O)[C@H](CCCNC(=N)N)NC(=O)[C@@H]1CCC(=O)N1)C(=O)N1CCC[C@H]1C(=O)N[C@@H](Cc1ccccc1)C(=O)O | 17.44 |  | 
CC(=O)N[C@@H](CCCNC(=N)N)C(=O)N1CCC[C@H]1C(=O)N[C@@H](CCCCN)C(=O)N[C@@H](CC(C)C)C(=O)N[C@@H](C)C(=O)N[C@@H](C)C(=O)N[C@@H](CCCCN)C(=O)NCC(=O)N1CCC[C@@H]1C(=O)N[C@@H](CC(C)C)C(N)=O | 13.25 |  | EC50 ([2]; cho, read-out: EC50): 1.7 nM
CC(=O)N[C@@H](CCCCNC(=O)C(F)(F)F)C(=O)N1CCC[C@H]1C(=O)N[C@@H](CCCNC(=N)N)C(=O)N[C@@H](CC(C)C)C(=O)N[C@@H](C)C(=O)N[C@@H](C)C(=O)N[C@@H](CCCCN)C(=O)NCC(=O)N1CCC[C@H]1C(=O)N[C@@H](CC(C)C)C(N)=O (Ac-K(Tfa)PRLAAKGPL-NH2) | 17.23 | > 3000 | 
CCCC[C@H](NC(=O)[C@H](C)NC(=O)[C@H](C)NC(=O)[C@H](CC(C)C)NC(=O)[C@H](CCCCN)NC(=O)[C@@H]1CCCN1C(=O)[C@H](CCCNC(=N)N)NC(C)=O)C(=O)NCC(=O)N1CCC[C@H]1C(=O)N[C@@H](CC(C)C)C(N)=O (Ac-RPKLAA[Nle]GPL-NH2) | 17.64 | 2.2 | 
CC(=O)N[C@@H](CCCNC(=N)N)C(=O)N1CCC[C@H]1C(=O)NCCCCCCCC(=O)N[C@@H](CC(C)C)C(=O)N[C@@H](C)C(=O)N[C@@H](C)C(=O)N[C@@H](C)C(=O)NCC(=O)N1CCC[C@H]1C(=O)N[C@@H](CC(C)C)C(N)=O (Ac-RP[Aoc]LAAAGPL-NH2) | 22 | > 3000 | 
CCCC[C@H](NC(=O)[C@@H]1CCCN1C(=O)[C@H](CCCNC(=N)N)NC(C)=O)C(=O)N[C@@H](CC(C)C)C(=O)N[C@@H](C)C(=O)N[C@@H](C)C(=O)N[C@@H](CCCCN)C(=O)NCC(=O)N1CCC[C@H]1C(=O)N[C@@H](CC(C)C)C(N)=O (Ac-RP[Nle]LAAKGPL-NH2) | 16.64 | 3.2 | 
CCCC[C@H](NC(=O)[C@H](C)NC(=O)[C@H](C)NC(=O)[C@H](CC(C)C)NC(=O)[C@H](CCCC)NC(=O)[C@@H]1CCCN1C(=O)[C@H](CCCNC(=N)N)NC(C)=O)C(=O)NCC(=O)N1CCC[C@H]1C(=O)N[C@@H](CC(C)C)C(N)=O (Ac-RP[Nle]LAA[Nle]GPL-NH2) | 16.79 | 33 | half-life [3]: 2 min; Drug metabolism [4]: metabolite_detected; Drug metabolism [5]: metabolite_detected
CCCC[C@H](NC(=O)[C@@H]1CCCN1C(=O)[C@H](CCCNC(=N)N)NC(C)=O)C(=O)NCCCCCCCC(=O)N[C@@H](C)C(=O)N[C@@H](C)C(=O)N[C@@H](CCCCN)C(=O)NCC(=O)N1CCC[C@H]1C(=O)N[C@@H](CC(C)C)C(N)=O (Ac-RP[Nle][Aoc]AAKGPL-NH2) | 19.43 | 539 | 
CCCC[C@H](NC(=O)[C@@H]1CCCN1C(=O)[C@H](CCCNC(=N)N)NC(C)=O)C(=O)N[C@@H](CCc1ccccc1)C(=O)N[C@@H](C)C(=O)N[C@@H](C)C(=O)N[C@@H](CCCCN)C(=O)NCC(=O)N1CCC[C@H]1C(=O)N[C@@H](CC(C)C)C(N)=O (Ac-RP[Nle][hPhe]AAKGPL-NH2) | 18.37 | 73 | 
Ac-APRLSHKGPL-NH2 | 13.2 | 1380 | 
Ac-KGPMPF-OH |  |  | EC50 ([2]; read-out: pEC50 (converted)): > 31600 nM
Ac-KPRLAAKGPL-NH2 | 13.08 | 494 | 
Ac-LSHKGPMPF-OH |  |  | EC50 ([2]; read-out: pEC50 (converted)): > 31600 nM
Ac-RARLAAKGPL-NH2 | 13.23 | 31 | 
Ac-RPALAAKGPL-NH2 | 14.15 | 8.9 | 
Ac-RPKFAAKGPL-NH2 | 13.91 | 44 | 
Ac-RPRAAAKGPL-NH2 | 11.33 | 936 | 
Ac-RPRLAAAGPL-NH2 | 14.93 | 637 | 
Ac-RPRLAAKGAL-NH2 | 12.37 | 237 | 
Ac-RPRLAAKGPL-NH2 | 13.64 | 1.1 | 
Ac-RPRLSHKGPF-NH2 | 13.43 | 4.7 | 
Ac-RPRLSHKGPL-NH2 | 12.43 | 1.9 | 
Ac-RPRLSHKGPM-NH2 | 11.47 | 4.4 | 
Ac-RPRLSHKGPV-NH2 | 10.84 | 691 | 
H-QRPRLS-NH2 | 15.93 | > 3000 | 
H-QRPRLSH-NH2 | 13.49 | > 3000 | 
H-QRPRLSHK-NH2 | 12.94 | > 3000 | 
H-QRPRLSHKG-NH2 |  | > 3000 | 
H-QRPRLSHKGP-NH2 |  | 2350 | 
